Assay outcomes: PubChem BioAssay, several laboratories
ALR H2O2 inh – human ALR oxidase inhibition via reduced H2O2 | P55789 | purified ALR, DTT oxidation, H2O2 HRP-luminol luminescence | inhibition, % (test concentration not listed) | 3.8% of 290,000 active | AID 485317;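 active = mean replicate inhibition above about 79%, with every replicate also reaching it, limit read from the data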
Target sequence (P55789 whole entry, looked up): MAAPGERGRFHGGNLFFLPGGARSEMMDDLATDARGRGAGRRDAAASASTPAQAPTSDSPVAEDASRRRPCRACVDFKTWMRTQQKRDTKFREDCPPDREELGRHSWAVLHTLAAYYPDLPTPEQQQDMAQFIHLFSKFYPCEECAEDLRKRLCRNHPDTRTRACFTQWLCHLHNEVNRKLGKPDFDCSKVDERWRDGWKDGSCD
core dimer inh – blocks dimerization of HCV core protein. TR-FRET GST/Flag-core106 dimerization, 1536-well. inhibition, % at 5 µM. 0.33% of 300,000 active;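 active = inhibition above the mean of all tested compounds plus 3 SD, set per screening campaign, cut at about 45% in these data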
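Material: Tagged HCV core106 pair (GST and Flag) | Amount: GST-core106 13.5 nM, Flag-core106 17 nM | Medium: KF-containing HEPES buffer, pH 7.45, DTT, CHAPS, BSA | Reagent: Eu donor and XL665 acceptor anti-tag antibodies | Schedule: 4 h at 22.5 °C | Technique: Time-resolved FRET, ex 340 nm, em 617 and 671 nm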
PHOSPHO1 inh – blocks human PHOSPHO1 phosphatase activity; Q8TCT1; recombinant PHOSPHO1, absorbance phosphatase assay; inhibition, % at 13.3 µM; 1.1% of 290,000 active; in the data active = inhibition above about 60%
Target sequence (Q8TCT1 whole entry, looked up): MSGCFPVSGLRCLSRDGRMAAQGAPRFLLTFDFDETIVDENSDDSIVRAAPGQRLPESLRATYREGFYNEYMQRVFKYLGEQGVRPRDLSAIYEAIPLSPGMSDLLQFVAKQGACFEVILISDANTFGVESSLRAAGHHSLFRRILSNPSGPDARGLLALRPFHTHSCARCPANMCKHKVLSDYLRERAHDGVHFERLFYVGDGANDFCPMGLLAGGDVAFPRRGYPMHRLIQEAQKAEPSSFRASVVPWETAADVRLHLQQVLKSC
HSF1 activator – increases HSF-1 driven luciferase reporter signal; NIH3T3-HGL HSF-1 luciferase reporter, MG132, 8 h; 100% = twice DMSO control signal; activation, % at 9 µM; 1.7% of 300,000 active; AID 504408;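 active = mean replicate activation of at least 50% with a set share of replicates each reaching 50%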
HSF1 inh – HSF1 inhibition. NIH3T3-HGL HSE-luciferase, MG132-induced, luminescence 8 h; stronger effect = lower value. activity change, negative = inhibition, % at 7.5 µM (by protocol). 0.77% of 300,000 active;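 active = more than half of replicate wells show activity change below -50%, luminescence cut by over half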;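 note: luciferase reports HSF-1 transcriptional activity via heat shock element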
AI-2 QS modul – Vibrio harveyi AI-2 quorum sensing modulation; Vibrio harveyi JMH597 AI-2 luminescence/OD600 ratio, 9 h; stronger effect = lower value; strain lacks LuxN and CqsS sensors; 0 = neutral-control median; AID 2094; activity change, % at 7.5 µM; 0.4% of 300,000 active; in the data active = activity change below about -75%, passing the limit was not always enough;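 note: luminescence divided by OD600 gain over 9 h not by final OD600 alone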
A number is an active result; i = inactive; ? = inconclusive; nt = not tested or not shown. The list is not random: actives were taken first. Their share in the collection is about 6.8%.

SMILES	ALR H2O2 inh	core dimer inh	PHOSPHO1 inh	HSF1 activator	HSF1 inh	AI-2 QS modul
c1coc(CN(Cc2cccs2)Cc2nnnn2C2CCCCC2)c1	i	i	i	i	i	i
CC(C)n1cnc2cc(NCc3ccccn3)ccc21	i	i	i	i	i	i
Cc1ccc(S(=O)(=O)CCC(=O)Nc2cccc(S(=O)(=O)N3CCCCCC3)c2)cc1	i	nt	nt	nt	nt	nt
CCc1ccc(C(=O)NC(CCSC)C(=O)OC)cc1 (stereo not given)	nt	i	i	i	-81	i
COc1ccc(/C=C/C(=O)O)cc1S(=O)(=O)N1CCC(C)CC1	i	i	i	i	i	i
Cc1sc2ncn(CC(=O)NCCCC(=O)N3CCCCC3)c(=O)c2c1C	i	i	i	i	i	i
Cc1ccc(NC(=O)CSc2ncnc3ccccc23)cc1S(=O)(=O)N1CCOCC1	98.6	i	i	i	i	i
CCOc1cc(C(=O)N(C)CC(=O)Nc2cccc3ccccc23)ccc1OC	i	nt	nt	nt	nt	nt
N#CCN1C(=O)C2CCCN2c2ccc(S(=O)(=O)N3CCOCC3)cc21 (stereo not given)	i	i	i	i	i	i
Cc1nn(C)c(C)c1/C=N/NC(=O)C(C)(C)Oc1ccc(Cl)cc1	i	i	i	i	i	i
CC(C)Cn1nc(NS(=O)(=O)c2ccccc2)c2cc3ccccc3nc21	i	i	i	i	i	i
Cc1ccccc1CSc1nnc(-c2ccco2)n1Cc1ccco1	i	i	i	117	i	i
CN(C)CCN1CC(O)=C(c2nc3ccccc3s2)C1=N	nt	i	i	i	i	i
Cc1nc(-c2ccc(C(=O)Nc3cccc(Br)c3)cc2)cs1	i	i	i	56	i	i
COc1ccc(OC(C)C(=O)N2CCC(C)CC2)cc1 (stereo not given)	i	i	i	i	-66	i
COc1ccccc1CNC(=O)C(=O)Nc1nccs1	i	i	i	i	i	i
OC(CNCc1cccc(Cl)c1)c1ccccc1 (stereo not given)	i	i	i	72	i	i
Cc1ccc(NCC(=O)N/N=C\C(Br)=C\c2ccccc2)cc1	i	i	i	145	i	i
CC1(C)OC(=O)C(=CNCCc2ccc(O)cc2)C(=O)O1	88	i	i	i	i	i
O=C1CN(C(=O)c2ccc(Br)o2)C(c2ccc(F)cc2)c2cc(Cl)ccc2N1 (stereo not given)	i	i	i	55	i	i
Cc1cc(C)n2nc(SC(C)C(=O)N(C)c3ccccc3)nc2n1 (stereo not given)	i	nt	nt	nt	nt	nt
CCn1c(CN2c3ccccc3Sc3ccccc32)n[nH]c1=S	98	i	i	i	i	i
COc1ccc(CNc2ccc3c(c2)nc(C)n3C)cc1OC	i	i	nt	i	i	i
COc1ccc(-n2c(SCC(=O)Nc3ccc(C)cc3)nc(O)c(Cc3ccccc3)c2=O)cc1	98	i	nt	i	i	i
Cc1cc(Br)cc(C)c1NC(=S)NC(=O)CC(C)C	90	i	i	i	i	i
SMILES	ALR H2O2 inh	core dimer inh	PHOSPHO1 inh	HSF1 activator	HSF1 inh	AI-2 QS modul
CCCCn1c(N)nc2ccccc21	nt	i	i	i	-71.2	i
COc1ccc(N(C(C)C(=O)Nc2cccnc2)S(C)(=O)=O)cc1 (stereo not given)	i	i	i	i	i	i
Cc1ccc(S(=O)(=O)c2nc(S(=O)(=O)c3ccc(C)cc3)c(N3CCN(CCO)CC3)s2)cc1	i	i	i	57	i	i
CCS(=O)(=O)c1nn2c(N)c(/C=C3/C=CC(=O)C(OC)=C3)c(=O)nc2s1	100	i	i	i	i	i
COc1cc(NC(=O)[C@H](C)NC(=O)N2CCn3c2nc2ccccc23)cc(OC)c1	i	i	i	i	i	i
Cc1cccc(NNC(N)=S)c1C	?	i	i	i	i	i
Nn1c(Cc2cccc3ccccc23)nnc1SCC(=O)NC1CCS(=O)(=O)C1 (stereo not given)	i	i	90	i	i	i
COc1cc(/C=C2\NC(=S)N(C)C2=O)ccc1O	99	i	i	i	i	i
O=C(NC(=S)Nc1ccc(N2CCCCC2)c(Cl)c1)c1ccc2c(c1)OCCO2	i	i	i	i	-60	i
CCCCNC(=O)c1cc2c(=O)n(CC)c3ccccc3c2s1	nt	i	i	i	i	i
CN(CC1CCCO1)S(=O)(=O)c1ccc(C(=O)Nc2nccs2)cc1 (stereo not given)	i	i	i	i	i	i
CCN(CC)c1ccc(NC(=O)Cn2cc3c(n2)CCC(C)C3)c(C)c1 (stereo not given)	99	i	83	i	i	i
CCOc1ccc2nc(N3C(=O)CNC3=S)sc2c1	i	i	i	62	i	i
CCCCc1nnc(NC(=O)COc2ccc3c(C)cc(=O)oc3c2)s1	nt	i	i	i	i	i
COc1cccc(-c2nc(CS(=O)(=O)CC(=O)NCCCN3CCN(C)CC3)c(C)o2)c1	99	i	i	i	i	i
Cn1cc(CN2CCCC(CNS(=O)(=O)c3cccc4cccnc34)C2)cn1 (stereo not given)	i	i	i	i	i	i
CCC(C(=O)NCc1ccc(F)cc1)N(Cc1cccs1)C(=O)c1snc(C(N)=O)c1N (stereo not given)	nt	i	i	i	i	i
CC(C)(C)C(=O)NC(=S)N1CCc2ccccc21	i	i	i	i	i	i
Oc1cc2ccccc2cc1-c1n[nH]c(=S)n1Cc1ccco1	nt	i	i	i	i	i
COc1ccc(N2CCN(C(=O)C3CC(O)CN3S(=O)(=O)c3ccc([N+](=O)[O-])cc3)CC2)cc1 (stereo not given)	84	i	i	i	i	i
O=C(CCc1ccc(S(=O)(=O)N2CCOCC2)cc1)Nc1ccc2c(c1)OCCO2	i	i	i	i	i	i
Brc1ccc(/C=N/Nc2nc3ccccc3o2)cc1	i	i	nt	63	i	i
Cc1cc(C)cc(C(=O)NN2CCN(C)CC2)c1	i	i	i	i	i	i
COC1CCCN(Cc2c(C(=O)N3CCN(C4CCCCC4)CC3)nc3ccccn23)C1 (stereo not given)	i	i	i	i	i	i
Cc1c(/C=C2\NC(=O)NC2=O)c2ccccc2n1C	98.3	i	i	i	i	i
SMILES	ALR H2O2 inh	core dimer inh	PHOSPHO1 inh	HSF1 activator	HSF1 inh	AI-2 QS modul
CCOC(=O)c1sc(NC(=O)CSc2nc(C)cc(C)c2C#N)c(C#N)c1C	i	i	i	i	i	i
NS(=O)(=O)c1ccc(NC(=S)Nc2nn(Cc3ccc(Cl)cc3Cl)cc2Cl)cc1	i	i	i	i	i	i
COc1cc(S(=O)(=O)N2CCOCC2)ccc1NC(=O)COC(=O)c1ccc(Cl)nc1	i	nt	nt	nt	nt	nt
CC12CN(C(=S)Nc3ccccc3)CC(C)(CN(C(=S)Nc3ccccc3)C1)C2=O	i	i	i	74	i	i
O=C(Nc1ccccc1N1CCCCC1)c1ccc(-c2cc(Cl)ccc2Cl)o1	i	i	nt	i	i	i
O=C(NNC(=S)NC(=O)c1sc2ccccc2c1Cl)c1ccc(Cl)cc1	98.4	i	i	i	i	i
COc1ccc(N2CCN(C(=O)C3(S(=O)(=O)c4ccc(C)cc4)CC3)CC2)cc1	86	i	i	i	i	i
